Source: PubChem (several laboratories)
TAAR1 agonist = human TAAR1 agonism; Q96RJ0; CHO RD-HGA16 TAAR1, Fluo-8 calcium fluorescence; vehicle wells 0%, saturating PEA agonist 100%; activation, % at 3 µM; actives 0.99% (n = 360,000);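 active means activation above the mean activation of all test compounds in the run plus 3 SD, cut at about 38% in these data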
Target sequence (Q96RJ0 whole entry, looked up): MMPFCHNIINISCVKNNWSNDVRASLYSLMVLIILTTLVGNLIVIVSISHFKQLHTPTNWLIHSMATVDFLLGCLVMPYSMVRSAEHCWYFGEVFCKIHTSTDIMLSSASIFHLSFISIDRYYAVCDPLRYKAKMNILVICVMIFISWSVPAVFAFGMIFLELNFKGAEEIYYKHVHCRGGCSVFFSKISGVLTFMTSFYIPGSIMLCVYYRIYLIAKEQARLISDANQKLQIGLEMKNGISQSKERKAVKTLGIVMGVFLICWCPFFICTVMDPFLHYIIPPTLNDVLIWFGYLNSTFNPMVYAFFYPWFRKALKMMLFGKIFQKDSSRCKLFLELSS
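System: CHO RD-HGA16 cells carrying human TAAR1 plus Gα16; Incubation: 17-24 h seeding, 75 min 37 °C dye, 30 min RT; Measured by: Fluo-8 fluorescence, 5 s baseline then 140 s kinetic read; Control set: DMSO and PEA EC100; Replication: single well for each compound.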
ANO1 activ = activates or potentiates the mouse TMEM16A chloride channel. HEK293 TMEM16A/YFP-H148Q/I152L, iodide quench fluorescence; stronger effect = lower value. B-score at 10 µM. actives 0.3% (n = 340,000). AID 623877;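 active means fluorescence-ratio B-score plate-corrected deviation score at least 3 library SD below zero, with starting fluorescence score within 5 deviations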;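 further: channel opened by trigger with iodide after compound preincubation; score built on the fluorescence ratio of max minus min over baseline; more negative score means more quench and so TMEM16A activation or potentiation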
CRFBP-R2 agonist = CRF-BP/CRF-R2 complex agonism; HEK293 CRF-R2/CRF-BP, calcium dye fluorescence (FLIPR); percent of saturating CRF peptide response; actives 0.46% (n = 350,000); activation, % at 13.2 µM;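 active means activation of at least 50%, plus an integration ratio under a set limit after plate pattern correction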;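 further: plate controls were neutral control wells without compound for no effect and CRF at EC100 for full effect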
TMEM16A inh = inhibitors of mouse TMEM16A calcium-activated chloride channel. AID 588511. normalized B-score (activity score, 25-100; higher = stronger inhibition) at 10 µM. Q8BHY3. HEK293 TMEM16A/YFP iodide influx fluorescence, ionomycin. actives 1.2% (n = 310,000);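 active means ratio plate-corrected score three or more library SD toward inhibition, starting fluorescence score within five deviations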;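 further: score derived from kinetic fluorescence span divided by baseline fluorescence per well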
TAAR1 antag = human TAAR1 antagonism; Q96RJ0; CHO RD-HGA16 TAAR1, Fluo-8 calcium fluorescence, antagonist; inhibition, % at 3 µM; actives 1.5% (n = 360,000);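 active means inhibition above a per-plate cutoff, the mean inhibition of test compounds on that plate plus 3 SD, cut at about 49% in these data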;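 further: 0% = DMSO plus EC80 beta-PEA response and 100% = DMSO alone without agonist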
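Test system – hTAAR1-expressing CHO RD-HGA16 cells, Gα16-coupled · Reagent – β-PEA at EC80 concentration, post-compound challenge · Compound dosing – 3 µM, single point · Timing – 140 s kinetic read after compound, 140 s after agonist · Detection – Fluo-8 intracellular calcium dye fluorescence, real-time kinetic reads · Control set – DMSO and EC80 PEA controls · Repeats – n of 1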
CRFBP-R2 block = CRF-BP/CRF-R2 complex antagonism | HEK293 CRF-R2/CRF-BP, CRF-induced calcium fluorescence | actives 0.59% (n = 350,000) | AID 588475 | inhibition, % at 11.8 µM;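 active means inhibition of the ligand-induced calcium signal above about 50% at the single tested concentration, limit read from the data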
nonsel antag count = nonselective antagonist in TAAR1 antagonist counter-screen | counterscreen cell line, calcium fluorescence, antagonist mode | shares compounds with TAAR1 antag | actives 77% (n = 2,400) | AID 651780 | inhibition, % at 3 µM; in the data active means inhibition above about 22%;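 further: CHO-Ga16 host cells stimulated with ATP at an EC80 level; 0% = agonist EC80 plus vehicle and 100% = vehicle without agonist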
TAAR1 antag conf = human TAAR1 antagonism, confirmed; TAAR1-expressing cells, fluorescence antagonist read-out; inhibition, % at 3 µM; shares compounds with TAAR1 antag; actives 40% (n = 2,400); AID 651785; in the data active means inhibition above about 49%;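 further: CHO-Ga16 host cells challenged with agonist PEA near its EC80; 0% = agonist at EC80 plus vehicle and 100% = vehicle with no agonist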
Ga16 nonsel ag = nonselective Ga16 agonist in TAAR1 antagonist counter-screen; actives 18% (n = 2,400); shares compounds with TAAR1 antag; Ga16-expressing cells, calcium fluorescence, agonist counterscreen; activation, % at 3 µM; in the data active means activation above about 12%;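 further: 0% = vehicle wells and 100% = saturating stimulus response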
TAAR1 ag counter = counter-screen for human TAAR1 antagonists: TAAR1 agonists. shares compounds with TAAR1 antag. hTAAR1 cell line, fluorescence activation, agonist mode. activation, % at 3 µM. actives 2% (n = 2,400); in the data active means activation above about 37%;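 further: CHO cells stably expressing TAAR1 with calcium dye readout; 0% = DMSO vehicle and 100% = full agonist response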
Active calls of the source: *; i = inactive; / = no result given. Sampled rows, rich in hits. Any-hit rate of the full collection: about 3.9%.

SMILES	TAAR1 agonist	ANO1 activ	CRFBP-R2 agonist	TMEM16A inh	TAAR1 antag	CRFBP-R2 block	nonsel antag count	TAAR1 antag conf	Ga16 nonsel ag	TAAR1 ag counter
CCOCc1c(C(=O)NC2=Nc3ccccc3NC(CC)=C2C(=O)OCC)oc2ccccc12	13	i	0	i	61*	-16	30*	55*	4	2
O=C(OCC(=O)N1CCN(C(=O)c2ccco2)CC1)c1cc(-c2ccccc2)nc2ccccc12	8	i	0	i	57*	-2	26*	36	6	0
COCCn1c(Cc2ccccc2)nnc1SCC(=O)NC1CC1	-1	i	0	i	-13	12	/	/	/	/
C[C@H](O)[C@@H]1C(=O)N2CCc3ccc(-c4cccc(F)c4)cc3[C@@H]2C[C@@H]1N(C)C(=O)Nc1ccccc1	1	/	-2	/	1	-4	/	/	/	/
COc1ccc2[nH]c(=O)c(CN(CC3CCCO3)S(=O)(=O)c3ccccc3F)cc2c1 (stereo unspecified)	23	i	0	i	63*	-2	26*	43	10	17
Cc1ccccc1OCC(=O)N=Nc1c(O)n(C)c2ccccc12	6	i	0	i	54*	-16	27*	46	6	9
O=c1c2c(-c3ccccc3)csc2ncn1/N=C/c1c2ccccc2cc2ccccc12	7	i	10	i	43	6	/	/	/	/
COc1ccccc1NS(=O)(=O)c1cc(NC(=O)C(C)(C)C)ccc1N1CCOCC1	20	i	-1	i	72*	4	29*	58*	10	10
O=C(Nc1cccc(-c2nc3ccccc3o2)c1)c1cccnc1	10	i	2	i	67*	-19	23*	35	10	7
COc1ccc(/C=N/Nc2nc(-c3cccnc3)nc3ccccc23)cc1OC	19	i	-3	i	72*	-9	29*	51*	10	8
O=C(Cc1ccc(Br)cc1)OCC(=O)N1CCCCCC1	2	i	-4	/	-7	20	/	/	/	/
Cc1ccc(C)c(S(=O)(=O)N2CCCC2CNC(=O)C(=O)NCCc2ccccc2)c1 (stereo unspecified)	20	i	-1	i	69*	-6	31*	47	11	35
Cc1ccccc1OCc1nc2ccccc2c(=O)n1/N=C/c1cccc([N+](=O)[O-])c1	1	i	0	i	15	-14	/	/	/	/
C=CCOc1ccc(/C=C/C(=O)OCC(=O)N(C)CC(=O)Nc2ccccc2Cl)cc1	2	i	0	i	8	-8	/	/	/	/
CC1(C)CC(=O)N(c2ccc(C#N)cc2)C(=O)C1	2	i	2	i	-3	-11	/	/	/	/
COc1ccc(CCN2CC(C(=O)NCc3ccc(F)cc3)CC2=O)cc1OC (stereo unspecified)	0	i	2	i	15	-1	/	/	/	/
COc1ccc(/C=C2/SC(=O)N(CCC(=O)Nc3ccccc3C(=O)O)C2=S)cc1	-1	i	0	i	-22	36	/	/	/	/
CC(C)NC(=O)c1cnc(N2CCN(c3ccccn3)CC2)c2ccccc12	15	i	0	i	31	-12	/	/	/	/
CC(=O)Nc1ccc(NC(=O)CC(NC(=O)c2ccccc2)c2ccccc2)cc1 (stereo unspecified)	1	i	-1	i	-11	-1	/	/	/	/
